Measured values published in ChEMBL document CHEMBL1124538, “Mono and bis(bioreductive) alkylating agents: synthesis and antitumor activities in a B16 melanoma model” (J Med Chem, 1989).
Values joined by “and” are separate entries in the source; they are usually repeats but may differ in a detail not shown here. Equal values may be shown once.

Experiments:
Mus musculus [1] = assay: (§1) Antitumor efficacy against subcutaneously implanted B16 melanoma tumor in BDF1 hybrid mice, administered intraperitoneally with 10 mg/kg of compound; assay type: functional
Summary of the method: (§2)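 Female BDF1 mice received 0.5 mL B16 tumor brei sc into the shaved dorsoscapular area; the brei was a 1:10 w/v dilution in HBSS from tumor passaged sc in C57BL/6 mice. Dosing was ip for 9 consecutive days once the tumor was palpable, in saline, 0.3% Klucel or 0.33% Klucel/NaHCO3. Mice were observed daily for up to 120 days. %T/C is median survival treated/control (NCI Instruction 14); active if ≥140.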

B16 [2] = assay: (§3) Percent B16 melanoma growth inhibition at dose 10 mg/kg in mice; assay type: functional, Mus musculus; conditions: for inhibition in vivo at 10 mg/kg: Mus musculus, B16, dose 10 mg/kg; for Inhibition: dose 10 mg/kg
Summary of the method: (§4)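 B16 brei (1:10 w/v in HBSS, 0.5 mL) was implanted sc into female BDF1 mice. Mice got ip doses for 9 consecutive days after the tumor became palpable, in saline, 0.3% Klucel or 0.33% Klucel/NaHCO3. Serial tumor diameters were measured. Inhibition = 100 − [(change in average tumor diameter, treated/control) × 100]; active if ≥25%.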

Mus musculus [3] = assay: as §3; assay type: functional; conditions: B16, dose 10 mg/kg; summary of the method: as §4
Mus musculus [4] = assay: Antitumor efficacy against subcutaneously implanted B16 melanoma tumor in BDF1 hybrid mice, administered intraperitoneally with 20 mg/kg of compound; assay type: functional; summary of the method: as §2
B16 [5] = assay: Percent B16 melanoma growth inhibition at dose 20 mg/kg in mice; assay type: functional, Mus musculus; conditions: for inhibition in vivo at 20 mg/kg: Mus musculus, B16, dose 20 mg/kg; summary of the method: as §4
B16 [6] = assay: as §1; assay type: functional, Mus musculus; summary of the method: as §2
Mus musculus [7] = assay: Compound was tested for increase in life span of P388 leukemia bearing mice at dose of 5 mg/Kg; Did nto increase significantly; assay type: functional, organism-based
Mus musculus [8] = assay: Compound was tested for increase in life span of P388 leukemia bearing mice at dose of 20 mg/Kg; Showed Toxicity, and weight loss; assay type: organism-based; conditions: in vivo
Mus musculus [9] = assay: Compound was tested for increase in life span of P388 leukemia bearing mice at dose of 10 mg/Kg; Did nto increase significantly; assay type: functional, organism-based
Mus musculus [10] = assay: Compound was tested for increase in life span of P388 leukemia bearing mice at dose of 40 mg/Kg; Showed Toxicity, and weight loss; assay type: organism-based; conditions: in vivo
B16 [11] = assay: Percent B16 melanoma growth inhibition at dose 4 mg/kg in mice; assay type: functional; conditions: Mus musculus; summary of the method: as §4
Mus musculus [12] = assay: Antitumor efficacy against subcutaneously implanted B16 melanoma tumor in BDF1 hybrid mice, administered intraperitoneally with 4 mg/kg of compound; assay type: functional; summary of the method: as §2

`CC(=O)OCC1=CC(=O)C=C(COC(C)=O)C1=O` was tested, and the T/C (Mus musculus [1]) was 100% and the inhibition in vivo at 10 mg/kg (B16 [2]) was 13%.

Compound `O=C1C=C(CCl)C(=O)C=C1CCl` has an inhibition in vivo at 10 mg/kg (Mus musculus [3]) of 4% and a T/C (Mus musculus [1]) of 104%.

In the case of `O=C1C=C(CBr)C(=O)C=C1CBr`, the T/C (Mus musculus [1]; 10 mg/kg) is reported as 140% and 118%, the inhibition in vivo at 10 mg/kg (B16 [2]) is reported as 20% and the Inhibition (B16 [2]) is reported as 30%.

In the case of `O=C1C=CC(=O)C(COC(=O)CCC(=O)O)=C1`, the T/C (Mus musculus [4]) is reported as 115%, the inhibition in vivo at 20 mg/kg (B16 [5]) is reported as 19% and the T/C (B16 [6]) is reported as 130%. It also gave a T/C (Mus musculus [1]) of 164%, an inhibition in vivo at 10 mg/kg (B16 [2]) of 27% and an Inhibition (B16 [2]) of 32%.

`CC(=O)OCC1=CC(=O)C(CCC2=CC(=O)C(COC(C)=O)=CC2=O)=CC1=O` was tested, and the T/C (Mus musculus [1]) was 129% and the inhibition in vivo at 10 mg/kg (B16 [2]) was 16%.

In the case of `O=C1C=C(COC(=O)CCC(=O)O)C(=O)C(COC(=O)CCC(=O)O)=C1`, the T/C (Mus musculus [4]; 20 mg/kg) is reported as 110% and 130%, the inhibition in vivo at 20 mg/kg (B16 [5]) is reported as 23% and the Inhibition (B16 [5]; dose 20 mg/kg) is reported as 29%.

Compound `O=C1C=C(CCC2=CC(=O)C(CBr)=CC2=O)C(=O)C=C1CBr` has a T/C (Mus musculus [1]) of 102% and an inhibition in vivo at 10 mg/kg (B16 [2]) of 16%.

`CC(=O)OCC1=CC(=O)C=CC1=O` was tested, and the T/C (Mus musculus [4]) was 142%, the inhibition in vivo at 20 mg/kg (B16 [5]) was 63% and the Increase in life-span (Mus musculus [7]) was “Did nto increase significantly”. The Increase in life-span (Mus musculus [8]) was “Did nto increase significantly”, the Increase in life-span (Mus musculus [9]) was “Did nto increase significantly” and the Increase in life-span (Mus musculus [10]) was “Did nto increase significantly”. For the same compound, the inhibition in vivo at 4 mg/kg (B16 [11]) was 31% and the T/C (Mus musculus [12]) was 144%.

`COC1=CC(=O)C(COC(C)=O)=CC1=O` gave a T/C (Mus musculus [1]) of 110% and an inhibition in vivo at 10 mg/kg (B16 [2]) of 0%.

Compound `O=C1C=C(CBr)C(=O)C(CBr)=C1` has a T/C (Mus musculus [1]) of 105% and an inhibition in vivo at 10 mg/kg (B16 [2]) of 24%.

`O=C(O)CCC(=O)OCC1=CC(=O)C(CCC2=CC(=O)C(COC(=O)CCC(=O)O)=CC2=O)=CC1=O` was tested, and the T/C (Mus musculus [1]; 10 mg/kg) was 123% and 106%.

In the case of `O=C1C=C(CO)C(=O)C(CO)=C1`, the T/C (Mus musculus [4]) is reported as 171%, the inhibition in vivo at 20 mg/kg (B16 [5]) is reported as 36% and the T/C (Mus musculus [1]) is reported as 90%. The inhibition in vivo at 10 mg/kg (B16 [2]) was 19%.

In the case of `O=C(O)CCC(=O)OCC1=CC(=O)C(COC(=O)CCC(=O)O)=CC1=O`, the T/C (Mus musculus [1]; 10 mg/kg) is reported as 115% and 111%, the inhibition in vivo at 10 mg/kg (B16 [2]) is reported as 38% and the Inhibition (B16 [2]) is reported as 19%.
